Laboratory results as given in ChEMBL document CHEMBL1152561, “Evaluation of delocalized lipophilic cationic dyes as delivery vehicles for photosensitizers to mitochondria” (Bioorg Med Chem, 2009).
Active and inactive are the calls of the source. No cut-off for these calls is given here.

What was measured:
[1] = test system: R3230AC; assay: Phototoxicity in rat R3230AC cells irradiated with halogen lamp pretreated 24 hrs before irradiation by MTT assay; type: functional, cell-based; conditions: light or radiation study
Outline: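 Cells were seeded at 1.0–1.5 × 10^4 per well, grown 24 h, then given 1–20 µM dye in complete medium for 24 h. After two saline rinses, cells in clear medium were irradiated with halogen broadband light (400–850 nm, water-filtered) at 3 mW cm−2 for 1 h while orbiting. They were refed and grown 24 h more. Viability was read by MTT as a percentage of light-exposed dye-free controls.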

[2] = n-Octanol-phosphate buffer partition coefficient, log D at pH 7.4 by shake-flask method; type: physicochemical
Outline: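 Dye was added to saturation in equal volumes (2 mL) of n-octanol and pH 7.4 phosphate buffer. The mixture was sonicated 30 min and left to settle 4 h. Each layer was diluted in dichloromethane and absorbance measured. Log D7.4 was taken from the ratio of absorbances between the two layers.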

[3] = test system: R3230AC; assay: Stability in rat R3230AC cell lysate at 10 uM after 24 hrs; type: ADME, cell-based
Outline: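 Cells seeded at 2.0–3.0 × 10^4 per well were grown 24 h, then exposed to dye in complete medium for 24 h. After two 0.9% NaCl rinses, cells were lysed in DMSO. Fluorescence (excitation 550 nm, emission 555–750 nm) was compared with dye in DMSO, including the ratio of the 580 and 650 nm peaks.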

[4] = test system: R3230AC; assay: Cytotoxicity against rat R3230AC cells up to 20 uM for 24 hrs in dark; type: functional, cell-based
[5] = test system: R3230AC; assay: Cellular uptake in rat R3230AC cells measured per cell at 10 uM after 24 hrs; type: ADME, cell-based
Outline: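 R3230AC cells were grown in α-MEM with 10% bovine growth serum at 37 °C and 5% CO2. Dyes were diluted from 2 mM DMSO stocks. Intracellular dye content was measured by fluorescence at dye-appropriate excitation and emission wavelengths and converted using a fluorescence calibration curve.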

Row | logD [2] | Stability [3] | Activity [5] [fmol] | SMILES | IC50 [1] [µM] | Activity [4]
1 | -0.99 |  |  | CN(C)c1ccc2cc3ccc(N(C)C)cc3nc2c1 | 2.29 | 
2 | 3.53 | Stable |  | CCN(CC)c1ccc2c(-c3ccccc3C(=O)OCCCOc3ccc(-c4c5nc(c(-c6ccccc6)c6ccc([nH]6)c(-c6ccccc6)c6nc(c(-c7ccccc7)c7ccc4[nH]7)C=C6)C=C5)cc3)c3ccc(=[N+](CC)CC)cc-3oc2c1.[I-] | 3.95 | inactive
3 | 2.2 |  |  | CCN(CC)c1ccc2c(-c3ccccc3C(=O)O)c3ccc(=[N+](CC)CC)cc-3oc2c1 [RHODAMINE B] |  | 
4 | 0.79 |  | 68.2 | CN(C)c1ccc2cc3ccc(N(C)C)cc3[n+](CCCOc3ccc(-c4c5nc(c(-c6ccccc6)c6ccc([nH]6)c(-c6ccccc6)c6nc(c(-c7ccccc7)c7ccc4[nH]7)C=C6)C=C5)cc3)c2c1.[I-] | 3.28 | 
5 | 2.3 |  | 5.6 | Oc1ccc(-c2c3nc(c(-c4ccccc4)c4ccc([nH]4)c(-c4ccccc4)c4nc(c(-c5ccccc5)c5ccc2[nH]5)C=C4)C=C3)cc1 |  | inactive
6 |  |  |  | CCN(CC)c1ccc2c(-c3ccccc3C(C)=O)c3ccc(=[N+](CC)CC)cc-3oc2c1 |  | inactive
